Data as given in ChEMBL document CHEMBL4689842, “EUbOPEN Chemogenomics Library wave 1” (2021).

System: HEK-293T
Test: Multiplex assay against HEK293T;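 as to Population Tubulin-Different-Phenotype (%): share of the cells with healthy nuclei that show this phenotype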
Type: toxicity, cell-based
Details: human
How it was run: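 On a CQ1 microscope at 37°C and 5% CO2, live cells were imaged after compound addition. They had been stained at seeding with Hoechst33342, BioTracker Green Microtubule Cytoskeleton Dye, MitoTracker Red and Annexin V Alexa Fluor 680. CellPathfinder machine-learning gating assigned cells to Hoechst high-intensity objects or normal cells, normal cells to healthy, pyknosed or fragmented nuclei, and pyknosed cells to mitotic or apoptotic. Tubulin, mitochondrial-mass and membrane-permeability phenotypes are per cents of healthy-nucleus cells.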

[1] = 12 h, 1 µM, compound concentration 1 uM, replicate 1
[2] = 12 h, 1 µM, compound concentration 1 uM, replicate 2
[3] = 12 h, 10 µM, compound concentration 10 uM, replicate 1
[4] = 12 h, 10 µM, compound concentration 10 uM, replicate 2
[5] = 24 h, 1 µM, compound concentration 1 uM, replicate 1
[6] = 24 h, 1 µM, compound concentration 1 uM, replicate 2
[7] = 24 h, 10 µM, compound concentration 10 uM, replicate 1
[8] = 24 h, 10 µM, compound concentration 10 uM, replicate 2
[9] = 48 h, 1 µM, compound concentration 1 uM, replicate 1
[10] = 48 h, 1 µM, compound concentration 1 uM, replicate 2
[11] = 48 h, 10 µM, compound concentration 10 uM, replicate 1
[12] = 48 h, 10 µM, compound concentration 10 uM, replicate 2

## CCCn1c(=O)c2[nH]c(C34CC5CC(CC3C5)C4)nc2n(CCC)c1=O [ROLOFYLLINE]
[1]
  Population Apoptotic (%): 63%
  Population Fragmented Nuclei (%): 14%
  Population Healthy Nuclei (%): 30%
  Population Hoechst High Intensity Objects (%): 15%
  Population Membrane Permeable-Phenotype (%): 3%
  Population Mitochondria Different-Phenotype (%): 84%
  Population Mitotic Cells (%): 36%
  Population Normal (%): 84%
  Population Pyknosed Nuclei (%): 55%
  Population Tubulin-Different-Phenotype (%): 70%
  Total Cell Count: 200
[2]
  Population Apoptotic (%): 12%
  Population Fragmented Nuclei (%): 6%
  Population Healthy Nuclei (%): 43%
  Population Hoechst High Intensity Objects (%): 4%
  Population Membrane Permeable-Phenotype (%): 10%
  Population Mitochondria Different-Phenotype (%): 18%
  Population Mitotic Cells (%): 87%
  Population Normal (%): 95%
  Population Pyknosed Nuclei (%): 50%
  Population Tubulin-Different-Phenotype (%): 15%
  Total Cell Count: 185
[3]
  Population Apoptotic (%): 78%
  Population Fragmented Nuclei (%): 12%
  Population Healthy Nuclei (%): 28%
  Population Hoechst High Intensity Objects (%): 15%
  Population Membrane Permeable-Phenotype (%): 1%
  Population Mitochondria Different-Phenotype (%): 96%
  Population Mitotic Cells (%): 21%
  Population Normal (%): 84%
  Population Pyknosed Nuclei (%): 59%
  Population Tubulin-Different-Phenotype (%): 80%
  Total Cell Count: 256
[4]
  Population Apoptotic (%): 41%
  Population Fragmented Nuclei (%): 5%
  Population Healthy Nuclei (%): 24%
  Population Hoechst High Intensity Objects (%): 9%
  Population Membrane Permeable-Phenotype (%): 12%
  Population Mitochondria Different-Phenotype (%): 84%
  Population Mitotic Cells (%): 58%
  Population Normal (%): 90%
  Population Pyknosed Nuclei (%): 69%
  Population Tubulin-Different-Phenotype (%): 87%
  Total Cell Count: 143
[5]
  Population Apoptotic (%): 50%
  Population Fragmented Nuclei (%): 14%
  Population Healthy Nuclei (%): 32%
  Population Hoechst High Intensity Objects (%): 22%
  Population Membrane Permeable-Phenotype (%): 1%
  Population Mitochondria Different-Phenotype (%): 77%
  Population Mitotic Cells (%): 49%
  Population Normal (%): 77%
  Population Pyknosed Nuclei (%): 53%
  Population Tubulin-Different-Phenotype (%): 83%
  Total Cell Count: 212
[6]
  Population Apoptotic (%): 15%
  Population Fragmented Nuclei (%): 4%
  Population Healthy Nuclei (%): 59%
  Population Hoechst High Intensity Objects (%): 3%
  Population Membrane Permeable-Phenotype (%): 11%
  Population Mitochondria Different-Phenotype (%): 17%
  Population Mitotic Cells (%): 85%
  Population Normal (%): 96%
  Population Pyknosed Nuclei (%): 36%
  Population Tubulin-Different-Phenotype (%): 38%
  Total Cell Count: 228
[7]
  Population Apoptotic (%): 77%
  Population Fragmented Nuclei (%): 13%
  Population Healthy Nuclei (%): 31%
  Population Hoechst High Intensity Objects (%): 14%
  Population Membrane Permeable-Phenotype (%): 2%
  Population Mitochondria Different-Phenotype (%): 97%
  Population Mitotic Cells (%): 22%
  Population Normal (%): 85%
  Population Pyknosed Nuclei (%): 54%
  Population Tubulin-Different-Phenotype (%): 71%
  Total Cell Count: 255
[8]
  Population Apoptotic (%): 40%
  Population Fragmented Nuclei (%): 7%
  Population Healthy Nuclei (%): 38%
  Population Hoechst High Intensity Objects (%): 7%
  Population Membrane Permeable-Phenotype (%): 22%
  Population Mitochondria Different-Phenotype (%): 75%
  Population Mitotic Cells (%): 60%
  Population Normal (%): 92%
  Population Pyknosed Nuclei (%): 53%
  Population Tubulin-Different-Phenotype (%): 87%
  Total Cell Count: 150
[9]
  Population Apoptotic (%): 50%
  Population Fragmented Nuclei (%): 20%
  Population Healthy Nuclei (%): 27%
  Population Hoechst High Intensity Objects (%): 23%
  Population Membrane Permeable-Phenotype (%): 4%
  Population Mitochondria Different-Phenotype (%): 61%
  Population Mitotic Cells (%): 49%
  Population Normal (%): 76%
  Population Pyknosed Nuclei (%): 52%
  Population Tubulin-Different-Phenotype (%): 70%
  Total Cell Count: 227
[10]
  Population Apoptotic (%): 8%
  Population Fragmented Nuclei (%): 6%
  Population Healthy Nuclei (%): 78%
  Population Hoechst High Intensity Objects (%): 4%
  Population Membrane Permeable-Phenotype (%): 14%
  Population Mitochondria Different-Phenotype (%): 7%
  Population Mitotic Cells (%): 91%
  Population Normal (%): 95%
  Population Pyknosed Nuclei (%): 15%
  Population Tubulin-Different-Phenotype (%): 30%
  Total Cell Count: 417
[11]
  Population Apoptotic (%): 64%
  Population Fragmented Nuclei (%): 18%
  Population Healthy Nuclei (%): 31%
  Population Hoechst High Intensity Objects (%): 12%
  Population Membrane Permeable-Phenotype (%): 4%
  Population Mitochondria Different-Phenotype (%): 98%
  Population Mitotic Cells (%): 35%
  Population Normal (%): 87%
  Population Pyknosed Nuclei (%): 50%
  Population Tubulin-Different-Phenotype (%): 87%
  Total Cell Count: 257
[12]
  Population Apoptotic (%): 67%
  Population Fragmented Nuclei (%): 11%
  Population Healthy Nuclei (%): 55%
  Population Hoechst High Intensity Objects (%): 7%
  Population Membrane Permeable-Phenotype (%): 16%
  Population Mitochondria Different-Phenotype (%): 62%
  Population Mitotic Cells (%): 32%
  Population Normal (%): 92%
  Population Pyknosed Nuclei (%): 32%
  Population Tubulin-Different-Phenotype (%): 86%
  Total Cell Count: 185

## CN(C)CCOc1ccc(-c2nc(-c3ccncc3)c(-c3ccc4c(c3)CC/C4=N\O)[nH]2)cc1 [SB590885]
[1]
  Population Apoptotic (%): 25%
  Population Fragmented Nuclei (%): 15%
  Population Healthy Nuclei (%): 65%
  Population Hoechst High Intensity Objects (%): 22%
  Population Membrane Permeable-Phenotype (%): 30%
  Population Mitochondria Different-Phenotype (%): 8%
  Population Mitotic Cells (%): 74%
  Population Normal (%): 77%
  Population Pyknosed Nuclei (%): 18%
  Population Tubulin-Different-Phenotype (%): 44%
  Total Cell Count: 678
[2]
  Population Apoptotic (%): 17%
  Population Fragmented Nuclei (%): 2%
  Population Healthy Nuclei (%): 88%
  Population Hoechst High Intensity Objects (%): 12%
  Population Membrane Permeable-Phenotype (%): 12%
  Population Mitochondria Different-Phenotype (%): 23%
  Population Mitotic Cells (%): 82%
  Population Normal (%): 87%
  Population Pyknosed Nuclei (%): 8%
  Population Tubulin-Different-Phenotype (%): 76%
  Total Cell Count: 1120
[3]
  Population Apoptotic (%): 28%
  Population Fragmented Nuclei (%): 12%
  Population Healthy Nuclei (%): 69%
  Population Hoechst High Intensity Objects (%): 9%
  Population Membrane Permeable-Phenotype (%): 4%
  Population Mitochondria Different-Phenotype (%): 8%
  Population Mitotic Cells (%): 71%
  Population Normal (%): 90%
  Population Pyknosed Nuclei (%): 18%
  Population Tubulin-Different-Phenotype (%): 5%
  Total Cell Count: 676
[4]
  Population Apoptotic (%): 8%
  Population Fragmented Nuclei (%): 7%
  Population Healthy Nuclei (%): 87%
  Population Hoechst High Intensity Objects (%): 1%
  Population Membrane Permeable-Phenotype (%): 3%
  Population Mitotic Cells (%): 91%
  Population Normal (%): 98%
  Population Pyknosed Nuclei (%): 4%
  Population Tubulin-Different-Phenotype (%): 9%
  Total Cell Count: 1929
[5]
  Population Apoptotic (%): 24%
  Population Fragmented Nuclei (%): 15%
  Population Healthy Nuclei (%): 69%
  Population Hoechst High Intensity Objects (%): 24%
  Population Membrane Permeable-Phenotype (%): 23%
  Population Mitochondria Different-Phenotype (%): 14%
  Population Mitotic Cells (%): 75%
  Population Normal (%): 75%
  Population Pyknosed Nuclei (%): 15%
  Population Tubulin-Different-Phenotype (%): 48%
  Total Cell Count: 670
[6]
  Population Apoptotic (%): 10%
  Population Fragmented Nuclei (%): 6%
  Population Healthy Nuclei (%): 86%
  Population Hoechst High Intensity Objects (%): 18%
  Population Membrane Permeable-Phenotype (%): 27%
  Population Mitochondria Different-Phenotype (%): 7%
  Population Mitotic Cells (%): 89%
  Population Normal (%): 81%
  Population Pyknosed Nuclei (%): 6%
  Population Tubulin-Different-Phenotype (%): 65%
  Total Cell Count: 1437
[7]
  Population Apoptotic (%): 20%
  Population Fragmented Nuclei (%): 9%
  Population Healthy Nuclei (%): 85%
  Population Hoechst High Intensity Objects (%): 5%
  Population Membrane Permeable-Phenotype (%): 10%
  Population Mitochondria Different-Phenotype (%): 5%
  Population Mitotic Cells (%): 79%
  Population Normal (%): 94%
  Population Pyknosed Nuclei (%): 5%
  Population Tubulin-Different-Phenotype (%): 8%
  Total Cell Count: 810
[8]
  Population Apoptotic (%): 1%
  Population Fragmented Nuclei (%): 24%
  Population Healthy Nuclei (%): 73%
  Population Hoechst High Intensity Objects (%): 3%
  Population Membrane Permeable-Phenotype (%): 7%
  Population Mitochondria Different-Phenotype (%): 1%
  Population Mitotic Cells (%): 98%
  Population Normal (%): 96%
  Population Pyknosed Nuclei (%): 2%
  Population Tubulin-Different-Phenotype (%): 10%
  Total Cell Count: 3237
